hIAP activ: human IAP activation; purified human IAP, CDP-Star luminescence, 30 min; stronger effect = higher value; 1 = vehicle-only enzyme, 0 = enzyme-free background; activation factor at 10 µM; 330,000 compounds, 0.16% hits; AID 2524;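 active means activation factor of the enzyme at least 2-fold when tested at 20 µM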
Target sequence (P09923 whole entry, looked up): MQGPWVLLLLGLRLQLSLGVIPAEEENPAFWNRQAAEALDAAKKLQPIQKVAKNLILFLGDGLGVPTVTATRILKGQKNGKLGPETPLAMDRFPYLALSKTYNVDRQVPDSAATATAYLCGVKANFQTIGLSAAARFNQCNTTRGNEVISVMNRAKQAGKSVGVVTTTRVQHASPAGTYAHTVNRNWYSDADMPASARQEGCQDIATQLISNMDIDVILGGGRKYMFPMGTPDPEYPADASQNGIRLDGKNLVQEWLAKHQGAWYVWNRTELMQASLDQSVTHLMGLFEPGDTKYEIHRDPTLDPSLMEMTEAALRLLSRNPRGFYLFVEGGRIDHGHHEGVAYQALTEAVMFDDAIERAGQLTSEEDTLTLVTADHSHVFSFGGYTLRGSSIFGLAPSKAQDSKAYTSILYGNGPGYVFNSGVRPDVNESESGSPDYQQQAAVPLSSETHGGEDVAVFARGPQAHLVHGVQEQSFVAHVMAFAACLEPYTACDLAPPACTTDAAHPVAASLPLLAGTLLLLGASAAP
bIAP act: intestinal alkaline phosphatase (bovine) activation; activation factor at 20 µM; 200,000 compounds, 0.17% hits; purified bovine IAP, CDP-star luminescence, 30 min; stronger effect = higher value; fold of DMSO-control signal, blank-subtracted;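 active means activation factor of 2 or more at 20 µM, a signal rise over negative controls twice the positive control's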
bIAP inhibitor: intestinal alkaline phosphatase (bovine) inhibition; 190,000 tested, under 10 active; purified bovine IAP, CDP-star luminescence, 30 min; AID 1019; inhibition, % at 20 µM;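 active means over 50% inhibition of intestinal alkaline phosphatase at 20 µM in the single-dose screen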
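Assay system: bovine IAP enzyme; medium: DEA buffer 100 mM, pH 9.8, with MgCl2 1.0 mM, ZnCl2 0.02 mM; doses: 20 µM single dose; incubation: enzyme reaction for 30 min at room temperature; detection: CDP-star luminescence signal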
mIAP act: mouse IAP activation. muIAP, CDP-Star luminescence, 30 min; stronger effect = higher value; 1 = vehicle-only enzyme signal, 0 = enzyme-free wells. activation factor at 10 µM. 330,000 compounds, 0.24% hits;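 active means activation factor of at least 2 at 20 µM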
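Assay system: mouse IAP enzyme; Reagent: CDP-Star chemiluminescent phosphatase substrate; Compound: DMSO-dissolved test compounds; Incubation: 30 min, room temperature; Technique: luminescence from enzymatic CDP-Star hydrolysis; Controls: DMSO-only wells and no-enzyme negative control.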
hIAP block: blocks human intestinal alkaline phosphatase; inhibition, % at 10 µM; 330,000 compounds, 0.12% hits; P09923; AID 2544; purified IAP, CDP-Star luminescence, 30 min;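 active means inhibition reaching a set limit with compound at 10 µM in the primary screen, cut at about 35% in these data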;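 further: plate controls were DMSO wells with enzyme for no effect and no-enzyme buffer wells for full effect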
mIAP inh: blocks mouse intestinal alkaline phosphatase | 330,000 compounds, 0.2% hits | purified mouse IAP, CDP-Star luminescence, 30 min | inhibition, % at 10 µM;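 active means inhibition of at least 40% at 10 µM in the primary screen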;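 further: plate controls were DMSO with enzyme for no effect and no enzyme wells for full effect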
hIAP act confirm: human IAP activation confirmation | shares compounds with hIAP activ | purified IAP, CDP-Star luminescence, 30 min; stronger effect = lower value | activation (%Activity, negative = activation), % at 8.3 µM | 880 compounds, 10% hits | AID 434926;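 active means at least twofold enzyme activation in any of six single-dose repeats, which the averaged readout prints as negative percent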
* = called active by the depositor; nt = no result shown; + = active, no number. Rows were chosen to be rich in hits. Some 0.72% of all compounds tested hit in one or more screens of this group.

SMILES	hIAP activ	bIAP act	bIAP inhibitor	mIAP act	hIAP block	mIAP inh	hIAP act confirm
Cc1nc2c3ccccc3nc(NNC(=O)CCC(=O)N3CCN(c4ccccc4)CC3)n2n1	2.3*	nt	nt	0.92	-128	8	-42
O=C(Nc1cccc(-c2cccc(F)c2)c1)C1CCN(Cc2ccco2)CC1	2.3*	nt	nt	1.1	-129	-12	-9
Cc1ccsc1/C=N/Nc1ncnc2nc[nH]c12	2.3*	1.2	-24	0.97	-126	3	-11
CN(C)c1ccc(NC(=O)Nc2cccc(Cl)c2)cc1	0.87	1	4	1.2	13	-20	nt
Cc1ccc(Cl)cc1NC(=O)C(=O)N/N=C/c1ccc2c(c1)OCO2	2.2*	nt	nt	0.93	-116	7	40
CN1CCN(CCNC(=O)Cn2c(=O)c3cccn3c3ccc(F)cc32)CC1	0.61	nt	nt	0.93	39*	7	35
O=C(N/N=C/c1ccc[nH]1)c1cccc(Br)c1	0.99	1.6	-56	0.71	1	29	nt
COc1ccc(N(C(=O)C2CSC(=O)C2)C(C(=O)NC(C)(C)C)c2ccncc2)cc1 (stereo unspecified)	1.1	0.9	13	1	-15	-2	nt
O=c1oc2cc([N+](=O)[O-])ccc2nc1/C=C(\O)c1cccc(Br)c1	0.77	nt	nt	0.82	23	18	nt
CC(=O)c1ccc(S(=O)(=O)N2CCN(c3nc(-c4cccnc4)nc4ccccc34)CC2)cc1	0.81	nt	nt	0.93	19	7	nt
Cc1cccc(NS(=O)(=O)c2ccc3[nH]c(=O)oc3c2)c1C	1.1	nt	nt	0.98	-8	2	nt
O=[N+]([O-])c1ccc(N2CCC(O)CC2)nc1	1.2	0.9	15	0.95	-15	5	nt
COc1cc([C@H]2OC[C@H]3[C@@H]2CO[C@@H]3c2ccc(O[C@H]3O[C@H](CO)[C@@H](O)[C@H](O)[C@H]3O)c(OC)c2)ccc1O[C@@H]1O[C@H](CO)[C@@H](O)[C@H](O)[C@H]1O	1.1	nt	nt	1.1	-12	-11	nt
C#CCOCCOCCOCCNc1nc(N2CCN(C(=O)CCCCCCCCCCNC(=O)Cn3cc(CCCCCN)nn3)CC2)nc(N2CCN(C(=O)CCCCCCCCCCNC(=O)[C@@H]([C@H](C)O)n3cc(C)nn3)CC2)n1	0.98	nt	nt	1.3	2	-35	nt
CCC(C)c1ccc(C(C)NC(=S)NCc2ccc(F)cc2)cc1 (stereo unspecified)	1.1	nt	nt	2.6*	-9	-157	nt
CCCCC(CC)C(=O)Nc1cc(=O)[nH]c2nc3ccccc3n12 (stereo unspecified)	2*	nt	nt	0.96	-102	4	5
O=C(N/N=C/c1ccccn1)c1cc(-c2ccc3ccccc3c2)n[nH]1	2.2*	0.8	18	0.93	-125	7	-30
CCOC(=O)Cc1csc(NC(=O)CSc2nc(=O)[nH]c3c2CCC3)n1	1.1	nt	nt	0.94	-7	6	nt
COC(=O)c1[nH]c2ccccc2c1NC(=O)CNC1CCCCC1	0.47	1	4	0.96	53*	4	-32
O=C(Nc1cccc(F)c1)NC1CC2CCCC(C1)N2C1CC1 (stereo unspecified)	0.94	1	-2	1.4	6	-38	nt
COc1cc(/C=C2\NC(=S)N(C)C2=O)ccc1OCc1cccc(F)c1	0.91	nt	nt	0.93	9	7	nt
Cc1ccc(C(=O)COC(=O)CCc2ccc(S(=O)(=O)N3CCCCC3)cc2)cc1	0.96	0.8	17	0.99	4	1	nt
Cc1ccc(OCCNS(=O)(=O)c2ccc(N3CCCC3=O)cc2)cc1	0.64	0.8	24	0.98	36*	2	-70
Cc1cc(C(=O)NNC(=O)COc2ccccc2Cl)n[nH]1	3.1*	nt	nt	0.88	-214	12	8
O=c1c2c(-c3cccs3)csc2ncn1-c1ccc(Br)cc1	0.39	0.9	6	0.86	61*	14	-112*
SMILES	hIAP activ	bIAP act	bIAP inhibitor	mIAP act	hIAP block	mIAP inh	hIAP act confirm
Cc1c(C(=O)N/N=C/c2c(O)ccc3ccccc23)nnn1-c1nonc1N	2*	nt	nt	0.79	-105	21	-86*
O=C(NCCN1CCCCC1)Nc1ccc(F)c(Cl)c1	0.9	0.9	10	1.1	10	-14	nt
COc1ccc(OC(=O)c2cccnc2)cc1	0.59	0.9	6	0.92	41*	8	7
O=C(Cc1cccc2ccccc12)NCC(=O)N1CCN(Cc2cccc(C(F)(F)F)c2)CC1	0.94	nt	nt	1	6	-2	nt
CCn1cc(S(=O)(=O)Nc2cc(C(=O)OC)ccc2C)cn1	0.91	nt	nt	1.1	9	-6	nt
O=C(CN1CCN(C(=O)N2CCCCC2)CC1)Nc1ccc(F)cc1	2.3*	1	-4	1.1	-127	-9	-97*
O=C(N/N=C/c1cccs1)c1cc(-c2ccc(Cl)s2)[nH]n1	2*	nt	nt	0.96	-102	4	-14
Cc1cccc(N(CC(=O)NCCc2ccccc2)C(=O)CCC(=O)Nc2ccccn2)c1C	0.98	nt	nt	0.96	2	4	nt
COc1cc(C(=O)NNC(=O)c2cc(-c3ccccc3)n[nH]2)cc(OC)c1C	2.5*	nt	nt	1.1	-149	-6	-42
COc1ccc2oc(C(=O)N(C)Cc3ccc(OC(F)F)cc3)c(C)c2c1	0.87	nt	nt	1	13	-2	nt
C[C@H](CO)N1C[C@H](C)[C@@H](CN(C)S(=O)(=O)c2ccc(F)cc2)Oc2ccc(NC(=O)Nc3ccc(C(F)(F)F)cc3)cc2C1=O	0.93	nt	nt	1.3	7	-33	nt
Cc1nc2ncnn2c(C)c1Cc1cccc(C(F)(F)F)c1	0.99	1.1	-10	0.83	1	17	nt
CCOC(=O)C1CCN(C(=O)CCC(=O)NNc2nc3ccccc3c3nc(C)nn23)CC1	2.7*	nt	nt	0.81	-175	19	-3
CCOC(=O)C(=O)N/N=C(/c1ccccc1)c1ccc(OC)cc1	0.63	nt	nt	1	37*	-3	-47
COc1c(C)cccc1C(=O)NC(=S)Nc1ccccc1N1CCCC1	0.65	nt	nt	0.89	35*	11	-34
CC(OC(=O)CN1C(=O)NC2(CCCC2)C1=O)C(=O)c1ccccc1 (stereo unspecified)	1.1	nt	nt	1.1	-11	-6	nt
CC1=NN(c2ccccc2)C(=O)/C1=C\C=C1\N(C)c2ccccc2C1(C)C	0.6	1	0	0.6	40*	40*	-24
CCOC(=O)C1Nc2ccc(OC(F)(F)F)cc2C2C=CCC12 (stereo unspecified)	0.91	nt	nt	1	9	-4	nt
O=C(NNC(=O)c1cccc2ccccc12)c1ccc(-c2ccccc2)cc1	1.6	0.8	24	0.93	-58	7	nt
COc1ccc(Cl)cc1NC(=O)CSc1nnc(Cc2ccc(C)cc2)c(=O)[nH]1	1.2	nt	nt	0.89	-20	11	nt
O=C(NCC1CCN(Cc2ccccc2F)CC1)Nc1ccccc1F	1.1	nt	nt	1.3	-7	-30	nt
O=C(Nc1ccc(Cl)cc1)NC1CCCCC1	1.1	1.1	-9	1.2	-9	-16	nt
CCn1nnc(-c2ccc(N)cc2)n1	2*	1.1	-7	1	-102	-2	-22
COc1ccc(S(=O)(=O)N2CCC(C(=O)NCCCc3ccccc3)CC2)cc1	1	nt	nt	1.1	0	-11	nt
N#C/C(=C(/O)COC(=O)c1ccc(C#N)cc1)c1nc2ccccc2s1	0.88	0.8	24	0.83	12	17	nt
Cc1nn(C)c(C)c1NC(=O)Nc1cccc(C(F)(F)F)c1	1.1	0.9	6	1	-6	-4	nt
